Test results published in PMC4021855 (Nature chemical biology, 2013).
Blank lines part the entries; values can stand above or below the compound they belong to.

What was measured:
[1] = test system: H226 cells; test: Transwell cell migration assay; assay type: cell-based, human
Summary of the method: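 H226 cells (1×10^5 per well) placed in the top chamber of a laminin-coated (10 μg/ml) 8.0 μm polycarbonate Transwell and left to migrate for 12 h with test compound. Migrated cells fixed in 70% methanol and stained with hematoxylin. Non-migrants swabbed off; cells counted in 3 random ×20 fields.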

[2] = test system: WI-26 cells; test: Transwell cell migration assay; assay type: cell-based; details: read-out: IC50 for inhibition of migration of WI-26
[3] = test system: H226 cells; test: Matrigel invasion assay; assay type: cell-based, human
Summary of the method: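 Upper chamber of Transwell (8.0 μm pore polycarbonate) coated with Matrigel 1 mg/ml in cold serum-free medium and set 4 h at 37°C. H226 cells seeded on top; lower chamber held medium with laminin 10 μg/ml. Cells exposed to test compound for 24 h. Invaded cells fixed in 70% methanol, hematoxylin-stained, and counted in 3 random ×20 fields. Mean ± s.d.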

[4] = test system: 4T1 cells; test: 4T1 mammary fat pad breast cancer metastasis model; assay type: in vivo, mouse; details: oral, 100 and 300 mg/kg
Summary of the method: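 4×10^4 4T1 cells injected into the surgically exposed No. 2 mammary fat pad of anaesthetised 7-week-old female BALB/cAnCr mice. Primary tumours (100–150 mm³) resected on day 10. Groups of n=5 balanced by resected tumour weight. Test compound or 0.5% methyl cellulose given orally once daily from day 1 after resection. Lungs excised at day 28 post-injection, fixed in Bouin's solution, and pulmonary nodules counted.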

[5] = test system: Tg(MMTV-PyVT) mouse; test: Tg; assay type: in vivo; details: 100 mg/kg intraperitoneally every other day for 6 weeks
[6] = test system: A549-RFP cells; test: A549-RFP left ventricle injection metastasis model; assay type: in vivo, mouse; details: 100 mg/kg oral once a day
Summary of the method: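 1×10^6 stable A549-RFP cells injected into the left ventricle of anaesthetised 6-week-old female BALB/cAnCr nude mice, n=10 per group. Test compound or 0.5% methyl cellulose given orally once daily from day 1 for 130 days. RFP signal of 5 random mice imaged by IVIS weekly, weeks 4–7. Body weight taken twice weekly for 50 days; survival followed to day 130.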

[7] = target: KRS (Homo sapiens, UniProt Q15046); test: KRS aminoacylation enzymatic assay; assay type: biochemical; details: 0 to 40 μM
Chain of KRS (Q15046 whole entry): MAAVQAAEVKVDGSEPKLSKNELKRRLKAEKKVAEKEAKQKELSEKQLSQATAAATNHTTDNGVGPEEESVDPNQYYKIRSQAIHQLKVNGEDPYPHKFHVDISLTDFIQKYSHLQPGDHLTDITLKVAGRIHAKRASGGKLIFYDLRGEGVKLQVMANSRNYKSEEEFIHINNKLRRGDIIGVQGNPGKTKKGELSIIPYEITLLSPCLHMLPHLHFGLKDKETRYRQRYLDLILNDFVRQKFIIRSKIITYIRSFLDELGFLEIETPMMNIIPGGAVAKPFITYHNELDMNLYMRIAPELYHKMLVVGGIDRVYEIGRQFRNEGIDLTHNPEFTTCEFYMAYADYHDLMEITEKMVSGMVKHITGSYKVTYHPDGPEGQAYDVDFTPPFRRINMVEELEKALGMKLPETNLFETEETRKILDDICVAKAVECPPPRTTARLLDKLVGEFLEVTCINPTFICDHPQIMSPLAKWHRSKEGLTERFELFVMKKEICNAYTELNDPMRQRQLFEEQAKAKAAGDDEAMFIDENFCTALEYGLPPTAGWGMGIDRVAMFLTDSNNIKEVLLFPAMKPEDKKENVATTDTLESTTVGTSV
Summary of the method: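 KRS pre-incubated with test compound (0 to 40 μM final) for 30 min at 4°C before the aminoacylation reaction. Reaction aliquots quenched and precipitated on filter plates, washed, eluted with 0.2 M NaOH, and counted on a scintillation plate reader.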

[8] = test system: H226 cells; test: Total protein synthesis; assay type: cell-based, human
Summary of the method: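 Compound-treated H226 cells held 30 min in Met-free medium, then labelled with [³⁵S]Met for 2 h. Cells returned to complete medium for 4 h, then lysed; radioactivity measured by scintillation counting. Lys variant used Lys-free medium and [³H]Lys.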

[9] = test system: H226 cells; test: MTT cell viability assay; assay type: cell-based, human; details: 24 h
Summary of the method: (§1)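 1×10^4 cells per well in 96-well plates; preincubated 1 h with laminin, then exposed to test compound for 24 h in serum-free medium. MTT (stock 5 mg/ml, diluted 10-fold) added for 30 min. Crystals dissolved in DMSO; absorbance read at […].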

[10] = test system: WI-26 cells; test: MTT cell viability assay; assay type: cell-based; details: 24 h
Summary of the method: as §1

[11] = target: KRS1–207 (Homo sapiens, UniProt Q15046); test: SPR binding analysis
Chain of KRS1–207 (Q15046 1-207): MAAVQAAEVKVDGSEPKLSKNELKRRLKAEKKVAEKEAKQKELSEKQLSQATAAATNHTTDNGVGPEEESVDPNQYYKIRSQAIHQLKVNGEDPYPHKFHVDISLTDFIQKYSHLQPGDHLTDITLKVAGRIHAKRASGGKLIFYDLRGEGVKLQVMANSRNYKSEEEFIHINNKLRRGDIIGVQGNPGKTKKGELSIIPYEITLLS
Summary of the method: (§2)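 Proteins immobilised at 30 μg/ml in 10 mM sodium acetate pH 5.0 on a CM5 chip: His-KRS WT, 1–207 and 220–597, plus GST-37LRP. Test compound in PBS with 0.05% Tween 20 and 2% DMSO, flowed at 20 μl/min, 25°C; binding read as RU change. For GST-tagged proteins, GST-only RU subtracted. Apparent constants fitted to 1:1 binding with drifting baseline.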

[12] = target: 37LRP (Homo sapiens, UniProt P08865); test: SPR binding analysis
Summary of the method: as §2

[13] = target: KRS–AIMP2 (Homo sapiens, UniProt Q15046); test: Quantification of the KRS–AIMP2 interaction; assay type: binding; details: 0–100 μM
Chain of KRS–AIMP2 (Q15046 whole entry, the tested form may be a part): as the sequence (Q15046 whole entry) above
Chain of KRS–AIMP2 (Q13155 1-48 partner limits assumed): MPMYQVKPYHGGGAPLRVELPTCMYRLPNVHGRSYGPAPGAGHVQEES
Summary of the method: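 AlphaScreen format. His-tagged KRS incubated overnight at 4°C with test compound (0–100 μM final). Ni-chelate donor beads (0.01 mg/ml final) added for 15 min. Acceptor beads (0.01 mg/ml final) and biotinylated AIMP2(1–48)–thioredoxin fusion then added for 1.5 h. Emission read at 520–620 nm, room temperature, triplicate.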

[14] = target: KRS–67LR interaction (Homo sapiens, UniProt Q15046); test: In vitro pull-down and IP assays; assay type: binding
Chain of KRS–67LR interaction (Q15046 whole entry): as the sequence (Q15046 whole entry) above
Summary of the method: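 In vitro: 37LRP radiolabelled by coupled transcription/translation, mixed with 1 μg GST–KRS plus test compound, then GST pull-down; bound 37LRP detected by autoradiography. IP: Myc-KRS-transfected H226 cells pretreated with laminin 10 μg/ml for 1 h in serum-free medium, then test compound for 4 h. Lysates or membrane/cytosol fractions then used for IP and immunoblotting.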

[15] = test system: 67LR; test: Membranous 67LR level by immunoblotting; assay type: cell-based
[16] = test system: MMP-2; test: MMP-2 zymography; assay type: cell-based
Summary of the method: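 H226 cells treated with laminin (10 μg/ml) plus test compound for 12 h. Conditioned-medium proteins run on 10% SDS-PAGE containing 1 mg/ml gelatin. Gel incubated in reaction buffer; gelatinolytic zone of MMP-2 visualised by Coomassie Blue staining.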

[17] = Hematological metrics and blood chemistry in ICR mice; assay type: in vivo, mouse; details: high doses
[18] = Pharmacokinetics analysis in male ICR mice; assay type: in vivo, mouse; details: 3 mg/kg
Summary of the method: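 Male ICR mice, n=4 per group, dosed at 3 mg/kg. Intravenous dosing as a solution in 40% dimethylformamide; oral dosing as a suspension in 0.5% methyl cellulose. About 50 μl orbital-vein blood drawn at 0.083 (i.v. only), 0.25, 0.5, 1, 2, 4, 8 and 24 h. Plasma stored at −70°C.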

[19] = target: T1, KRS–LR interaction (Homo sapiens, UniProt Q15046); test: Comparison of YH16899 with BC-K01 across functional assays; details: most of the assays tested
T1 sequence (Q15046 whole entry): as above

[20] = target: T1, KRS–LR interaction; test: Yeast two-hybrid; assay type: cell-based; details: Y2H, 50 μg/ml, 6-day incubation
Summary of the method: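 Yeast EGY/SH cells co-expressing LexA–KRS and B42–LR grown in galactose medium lacking Ura, His, Trp and Leu, with compound at 50 μg/ml final. OD540 read after 6 days.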

SMILES: CCC(C(=O)O)n1c(=NC(=O)c2cccc(C(F)(F)F)c2)sc2cc(F)c(F)cc21 (centres unmarked) [YH16899, 2-(5,6-difluoro-2-{[3-(trifluoromethyl)benzoyl]imino}benzo[d]thiazol-3(2H)-yl)butanoic acid]
IC50 ([1]; Homo sapiens, NCI-H226, 12 h, read-out: IC50 for inhibition of H226 migration): 8.5 ± 2.1 µM
IC50 [2]: > 50 µM
suppression of cell invasion ([3]; H226 cells, Matrigel): approximately 85%
effect on body weight [4]: little or no effect on body weight
inhibition of tumor metastases to the lungs ([4]; once a day): approximately 60%
effect on body weight [5]: without affecting body weight
reduction of pulmonary nodule formation [5]: approximately 70%
effect on body weight [6]: did not affect the body weight
survival ([6]; followed up to 130 days): greatly enhanced survival
reduction of average radiance (photon imaging) ([6]; up to 7 weeks): approximately 50%
effect on the catalytic activity of KRS [7]: little or no effect
effect on cellular protein synthesis [8]: little or no effect
effect on cell viability [9]: did not affect the cell viability
effect on cell viability [10]: did not affect the cell viability
binding to KRS1–207 compared with KRS1–597 and KRS220–597 [11]: preferential binding
binding to 37LRP [12]: did not show significant binding
change in KRS binding affinity to AIMP2 [13]: little or no change
effect on binding of KRS and LR [14]: hindered the interaction between the two proteins
effect on level of 67LR in the plasma membrane [15]: decreased the amount of membranous 67LR
effect on MMP-2 [16]: suppressed the induction of MMP-2
side effects (hematological metrics and blood chemistry) [17]: few side effects
volume of distribution in vivo compared to BC-K01 [18]: better volume of distribution
improvement of IC50 compared to BC-K01 [19]: 3- to 6 fold

inhibition of KRS–LR interaction without affecting KRS–AIMP2 and MRS–AIMP3 pairs [20]: specifically inhibited
effect on binding of KRS and LR [14]: reduced the binding of the two proteins
SMILES: CCC(C(=O)O)n1c(=NC(=O)c2ccc(C)cc2)sc2ccccc21 (centres unmarked) [BC-K01, 2-(2-{[4-(methyl)benzoyl]imino}benzothiazol-3-yl)butanoic acid]
effect on cell migration [1]: suppressed
effect on cell invasion [3]: suppressed
effect on level of 67LR in the plasma membrane [15]: decreased the level of 67LR in the plasma membrane in a concentration-dependent manner
effect on MMP-2 [16]: suppressed the activity of MMP-2
